From PubChem
Rows were chosen to be rich in hits. Some 2.1% of all compounds tested hit in one or more screens of this group.
APJ agonist – APJ receptor agonism; activation, % at 20 µM; P35414; 330,000 tested, 0.11% active; CHO-K1 APJ PathHunter beta-arrestin, luminescence; 0% DMSO wells, 100% apelin;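 active = activation more than six SD over the plate average, tested at 20 µM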
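system = engineered CHO-K1 APJ arrestin reporter cells | input = 1000 cells per well | timing = overnight seeding, 90 min compound at 25 °C, 1 h detection | measured by = enzyme-fragment complementation luminescence | read-out = beta-arrestin recruitment to APJ as agonist activity, luminescent signal | control set = negative DMSO alone, positive Apelin-13 at 10 nM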
APJ antagonist – blocks the human apelin receptor APJ. P35414. CHO-K1 APJ beta-arrestin complementation, luminescence. inhibition, % at 20 µM. 330,000 tested, 0.32% active;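 active = inhibition above about 40% at 20 µM, limit read from the data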;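 also: cells challenged with 10 nM apelin-13 agonist together with compound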
CXCR6 inh – blocks human CXCR6 beta-arrestin recruitment. inhibition, % at 20 µM. O00574. AID 602244. CHO-K1 PathHunter CXCR6 beta-arrestin, luminescence. 360,000 tested, 0.36% active; in the data active = inhibition above about 34%, passing the limit was not always enough;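 also: antagonist mode with CXCL16 agonist at 10 nM final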
Target sequence (O00574 whole entry, looked up): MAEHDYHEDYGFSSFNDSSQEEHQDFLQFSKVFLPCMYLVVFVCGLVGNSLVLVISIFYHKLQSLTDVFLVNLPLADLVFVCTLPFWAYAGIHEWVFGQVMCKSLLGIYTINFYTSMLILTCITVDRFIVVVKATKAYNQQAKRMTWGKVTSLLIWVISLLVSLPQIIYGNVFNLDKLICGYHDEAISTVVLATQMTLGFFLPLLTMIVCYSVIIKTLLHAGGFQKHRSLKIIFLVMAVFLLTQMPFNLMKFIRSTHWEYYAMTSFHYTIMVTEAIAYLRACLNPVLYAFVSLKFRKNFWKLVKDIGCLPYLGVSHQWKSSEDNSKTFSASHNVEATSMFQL
EBI2 block – EBI2 (human) antagonism; EBI2 beta-arrestin recruitment, luminescence, 7a,25-OHC stimulated; inhibition, % at 5 µM; 360,000 tested, 0.81% active; in the data active = inhibition above about 38%;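 also: enzyme fragment complementation signal reports receptor beta-arrestin coupling in cells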
CCR6 antagonist – CCR6 (human) receptor antagonism | P51684 | CHO-K1 CCR6 PathHunter beta-arrestin, luminescence, CCL20-stimulated | inhibition, % at 20 µM | 340,000 tested, 0.49% active | AID 493098;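 active = compounds whose inhibition of the agonist-driven luminescence signal at 20 µM reaches about 50%, limit read from the data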;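 also: cells stimulated with CCL20 at 14 nM final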
m5-HT2A agonist – mouse HTR2A agonism via beta-arrestin recruitment; activation, % at 7.6 µM; P35363; 360,000 tested, 0.66% active; AID 624169; CHO-K1 mHTR2A beta-arrestin complementation, luminescence; percent of 30 µM serotonin response;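 active = activation above a run cutoff, the mean activation of all tested compounds plus 3 SD, cut at about 14% in these data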
APJ antag conf – confirmation of human APJ apelin receptor antagonists; shares compounds with APJ antagonist; APJ beta-arrestin recruitment, luminescence, antagonist mode; inhibition, % at 20 µM; 950 tested, 66% active; in the data active = inhibition above about 50%
Hits are given with their value; n = inactive; x = not tested or not shown.

SMILES	APJ agonist	APJ antagonist	CXCR6 inh	EBI2 block	CCR6 antagonist	m5-HT2A agonist	APJ antag conf
C=CCn1c(=N)c(S(=O)(=O)c2ccc(C)c(C)c2)cc2c(=O)n3ccccc3nc21	n	n	n	n	n	n	x
Cc1ccc(C2=NN3C(C(=O)c4ccccc4)Oc4ccccc4C3C2)cc1 (centres undefined)	n	46	n	n	n	n	n
O=C(N/N=C/c1ccc(O)c([N+](=O)[O-])c1)C1CC1(c1ccccc1)c1ccccc1 (centres undefined)	n	41	n	n	n	n	n
COc1cccc(NC(=O)c2cc3c(=O)n4ccccc4nc3n(CC(C)C)c2=N)c1	n	41	n	n	n	n	n
Fc1cccc(Cl)c1C1SCc2nc3ccccc3n21 (centres undefined)	x	x	n	n	x	n	x
C/C(=N\O)C(=O)C(CN1CCCCC1)CN1CCCCC1	n	42	n	n	51	n	n
COc1cc(NS(=O)(=O)c2ccc(N/C=C(\C#N)c3nc4cc(Cl)ccc4o3)cc2)nc(OC)n1	n	41	n	n	n	n	n
CCNS(=O)(=O)c1ccc(NS(=O)(=O)c2cc(C)ccc2C)cc1	n	n	n	n	n	n	x
CC(C(=O)OCC(=O)c1cccc([N+](=O)[O-])c1)N1C(=O)C2C3C=CC(C3)C2C1=O (centres undefined)	n	48	n	n	51	n	62
CCc1nc(CNC(=O)C2CCC(=O)N(CCc3cccc(F)c3)C2)no1 (centres undefined)	n	n	n	n	n	n	x
CCNC(=O)c1ccc(=O)n(Cc2ccc(Cl)cc2Cl)c1	n	n	n	n	n	n	x
COc1ccc(-c2ccc(CN3C(CC(C)C)C(=O)N(Cc4cn(CC5CCCCC5)nn4)CCS3(=O)=O)cc2)cc1OC (centres undefined)	x	x	n	n	x	n	x
CC(C)(C)c1cc(Cl)c(O)c(NC(=S)NC(=O)c2cccnc2)c1	n	67	40	n	52	n	78
Oc1ccc2ccccc2c1N=Nc1ccccn1	n	75	41	n	63	n	97
Cc1ccc(SSc2cc(C)ccc2N)c(N)c1	n	45	n	n	n	n	127
CCOc1ccc(N2C(=O)CC(Cc3ccc(Br)cc3)C2=O)cc1 (centres undefined)	n	65	n	n	n	n	n
C/C(=N/NC(=O)c1ccncc1)C1=C(O)CC(C)(C)CC1=O	n	n	n	n	n	n	x
Nc1c(N)c2ccccc2oc1=O	n	n	n	n	n	n	x
CC1(C)CC2(CC(c3ccccc3F)c3cc(Cl)c(O)cc3O2)NC(=S)N1 (centres undefined)	n	48	n	n	n	n	112
COc1ccccc1NC(=O)Cn1nc(Cc2cccnc2)c2ccccc2c1=O	n	n	n	n	n	n	x
COc1cc(/C=C2/N=C(C3CCCCC3)OC2=O)cc(OC)c1OC	n	42	n	n	n	n	n
COc1ccc(/C=N\Nc2ccc([N+](=O)[O-])cc2)c(C(=O)O)c1OC	n	47	n	n	n	n	60
C/C=C\C=C/C(=O)Nc1cccc(C2=NOC3(C2)C[C@@H](C(N)=O)N(C(=O)COc2ccc(Cl)cc2)C3)c1 (some centres undefined)	n	n	n	n	n	n	x
COc1cc(SC)ccc1C(=O)OCC(=O)NCC(C)C	n	41	n	n	n	n	n
CN1CCN(C(=O)/C(=C/c2cn(S(=O)(=O)N(C)C)c3ccccc23)NC(=O)c2ccccc2F)CC1	n	n	n	n	n	n	x
COC(=O)[C@]12CCCCC=C1N(Cc1cccc3ccccc13)C(=O)[C@H](CC(=O)N1CCN(C(=O)c3ccco3)CC1)C2	x	x	n	n	x	n	x
O=C(COC(=O)/C=C/c1ccccc1Cl)NC(=O)NCc1ccccc1	n	n	n	n	n	n	x
CC1(O)CC(c2ccc(Cl)cc2)=NN1C(=O)c1ccc([N+](=O)[O-])cc1 (centres undefined)	n	41	n	n	68	n	70
CCOc1ccc(N=C2NC(=O)S/C2=C\c2ccc(N(C)C)cc2)cc1	n	43	n	n	n	n	61
COc1ccc(/C=N/NC(=O)c2cccc([N+](=O)[O-])c2)cc1OC(=O)c1ccccc1	n	n	n	n	n	n	x
